From ChEMBL document CHEMBL3627612, “Hirsutinolide Series Inhibit Stat3 Activity, Alter GCN1, MAP1B, Hsp105, G6PD, Vimentin, TrxR1, and Importin α-2 Expression, and Induce Antitumor Effects against Human Glioma” (J Med Chem, 2015)
The source made the active and inactive calls. The calls are words filed in the database; no cut-off is given here.

Legend:
[1] = Antiproliferative activity against human U251MG cells for 72 hrs by cyquant assay; type: functional, cell-based; settings: U-251, 72 h
Procedure, shortened: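 CyQuant proliferation assay after 72 h compound exposure of cultured cells; relative viability normalized to DMSO-treated control; IC50 values derived. Glioma lines grown in RPMI or DMEM with 10% FBS and 1% nonessential amino acids.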

[2] = Cytotoxicity against mouse NIH/3T3 cells at 1 uM by trypan blue exclusion with phase contrast microscopy; type: cell-based; settings: nih3t3, 1 µM
[3] = tested on: U-251; assay: Antiproliferative activity against human U251MG cells at 5 uM for 24 hrs by BrdU incorporation assay; type: functional, cell-based
Procedure, shortened: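 U251MG on glass coverslips treated with DMSO or 5 μM compound for 3–24 h; 10 μM BrdU added during the last 2 h. Cells fixed in 4% paraformaldehyde, stained with anti-BrdU antibody, DAPI counterstained, imaged by fluorescence microscopy and counted.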

[4] = Decrease in G6PD expression in human U251MG cells at 5 uM for 1 hr by mass spectrometry relative to control; type: functional, cell-based; settings: U-251
Procedure, shortened: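 U251MG cells treated 1 h with 5 μM compound; whole-cell lysates analyzed by global proteomics mass spectrometry; protein levels expressed relative to DMSO-treated cells.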

[5] = Decrease in TxR1 cytoplasmic isoform 3 expression in human U251MG cells at 5 uM for 1 hr by mass spectrometry relative to control; type: functional, cell-based; settings: U-251
Procedure, shortened: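 Global proteomic mass spectrometry of lysates from U251MG cells treated 1 h with 5 μM compound; protein levels expressed relative to DMSO-treated cells.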

[6] = biological target: Stalled ribosome sensor GCN1 (Homo sapiens) (UniProt Q92616); assay: Decrease in GCN1 expression in human U251MG cells at 5 uM for 2 hrs by immunoblot analysis; type: functional, cell-based; settings: U-251
Sequence of Stalled ribosome sensor GCN1 (Homo sapiens) (Q92616 whole entry): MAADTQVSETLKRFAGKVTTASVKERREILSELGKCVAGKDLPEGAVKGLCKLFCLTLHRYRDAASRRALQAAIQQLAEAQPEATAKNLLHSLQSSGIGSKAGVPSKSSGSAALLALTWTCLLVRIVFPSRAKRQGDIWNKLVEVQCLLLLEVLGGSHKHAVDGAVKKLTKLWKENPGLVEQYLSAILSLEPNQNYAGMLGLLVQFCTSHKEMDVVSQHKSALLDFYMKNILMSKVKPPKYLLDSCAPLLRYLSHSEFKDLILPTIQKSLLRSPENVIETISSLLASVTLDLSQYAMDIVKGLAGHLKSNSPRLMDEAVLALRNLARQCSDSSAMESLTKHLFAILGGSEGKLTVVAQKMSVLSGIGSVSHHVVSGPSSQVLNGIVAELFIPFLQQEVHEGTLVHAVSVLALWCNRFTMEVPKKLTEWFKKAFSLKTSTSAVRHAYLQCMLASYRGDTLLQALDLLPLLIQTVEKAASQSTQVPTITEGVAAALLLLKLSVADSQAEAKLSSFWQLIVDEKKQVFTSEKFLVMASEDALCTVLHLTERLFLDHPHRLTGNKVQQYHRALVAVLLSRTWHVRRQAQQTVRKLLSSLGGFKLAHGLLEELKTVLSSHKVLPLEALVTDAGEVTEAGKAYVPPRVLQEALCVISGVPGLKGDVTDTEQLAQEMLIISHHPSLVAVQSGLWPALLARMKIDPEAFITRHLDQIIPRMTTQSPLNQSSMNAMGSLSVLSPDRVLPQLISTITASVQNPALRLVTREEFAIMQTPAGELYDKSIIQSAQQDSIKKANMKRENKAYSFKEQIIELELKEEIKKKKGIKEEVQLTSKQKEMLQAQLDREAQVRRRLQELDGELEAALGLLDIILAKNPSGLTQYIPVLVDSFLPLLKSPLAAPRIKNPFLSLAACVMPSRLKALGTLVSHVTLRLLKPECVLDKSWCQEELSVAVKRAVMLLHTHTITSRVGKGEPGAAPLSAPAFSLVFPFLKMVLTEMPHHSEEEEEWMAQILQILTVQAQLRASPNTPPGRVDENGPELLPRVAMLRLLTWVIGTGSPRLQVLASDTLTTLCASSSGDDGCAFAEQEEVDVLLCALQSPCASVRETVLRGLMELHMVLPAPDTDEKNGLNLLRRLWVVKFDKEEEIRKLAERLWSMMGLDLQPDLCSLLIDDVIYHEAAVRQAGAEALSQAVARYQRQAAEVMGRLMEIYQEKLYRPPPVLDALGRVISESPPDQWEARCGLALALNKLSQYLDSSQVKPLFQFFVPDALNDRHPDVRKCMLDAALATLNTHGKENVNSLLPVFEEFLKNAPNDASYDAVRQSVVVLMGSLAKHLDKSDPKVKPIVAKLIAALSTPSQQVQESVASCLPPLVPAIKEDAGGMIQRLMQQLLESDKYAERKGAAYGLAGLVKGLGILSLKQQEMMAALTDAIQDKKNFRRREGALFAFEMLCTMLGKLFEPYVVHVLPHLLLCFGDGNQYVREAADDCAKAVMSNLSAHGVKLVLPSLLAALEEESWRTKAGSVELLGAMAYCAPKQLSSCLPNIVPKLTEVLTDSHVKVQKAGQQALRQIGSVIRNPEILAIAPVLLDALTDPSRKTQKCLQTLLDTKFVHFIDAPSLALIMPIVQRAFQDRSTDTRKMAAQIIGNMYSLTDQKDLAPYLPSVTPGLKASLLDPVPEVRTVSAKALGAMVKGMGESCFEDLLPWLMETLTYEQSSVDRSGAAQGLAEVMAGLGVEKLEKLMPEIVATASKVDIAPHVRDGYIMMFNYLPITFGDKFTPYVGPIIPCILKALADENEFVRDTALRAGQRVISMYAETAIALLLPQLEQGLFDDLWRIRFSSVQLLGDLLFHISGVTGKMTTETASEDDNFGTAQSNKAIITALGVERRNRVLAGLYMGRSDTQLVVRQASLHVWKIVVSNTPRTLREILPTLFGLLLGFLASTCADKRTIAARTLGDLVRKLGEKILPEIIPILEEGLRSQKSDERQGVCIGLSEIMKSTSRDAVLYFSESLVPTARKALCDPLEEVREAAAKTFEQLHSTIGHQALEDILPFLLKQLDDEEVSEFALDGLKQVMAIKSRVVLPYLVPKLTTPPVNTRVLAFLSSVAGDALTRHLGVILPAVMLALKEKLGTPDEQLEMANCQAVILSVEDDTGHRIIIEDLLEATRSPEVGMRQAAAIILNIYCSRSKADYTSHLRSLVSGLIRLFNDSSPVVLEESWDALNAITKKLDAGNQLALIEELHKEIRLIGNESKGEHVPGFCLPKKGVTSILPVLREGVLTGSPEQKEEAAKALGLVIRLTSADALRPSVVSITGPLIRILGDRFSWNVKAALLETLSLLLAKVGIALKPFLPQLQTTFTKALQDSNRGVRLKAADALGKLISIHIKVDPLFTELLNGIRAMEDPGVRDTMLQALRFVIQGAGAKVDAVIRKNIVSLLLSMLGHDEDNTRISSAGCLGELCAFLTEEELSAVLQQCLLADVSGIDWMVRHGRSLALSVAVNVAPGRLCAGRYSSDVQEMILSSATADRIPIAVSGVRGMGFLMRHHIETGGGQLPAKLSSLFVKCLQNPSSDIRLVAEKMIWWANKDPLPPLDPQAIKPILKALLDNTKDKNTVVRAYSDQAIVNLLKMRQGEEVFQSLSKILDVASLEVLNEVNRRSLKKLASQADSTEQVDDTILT

[7] = biological target: Heat shock protein 105 kDa (Homo sapiens) (UniProt Q92598); assay: Decrease in Hsp105 expression in human U251MG cells at 5 uM for 2 hrs by immunoblot analysis; type: functional, cell-based; settings: U-251
Sequence of Heat shock protein 105 kDa (Homo sapiens) (Q92598 whole entry): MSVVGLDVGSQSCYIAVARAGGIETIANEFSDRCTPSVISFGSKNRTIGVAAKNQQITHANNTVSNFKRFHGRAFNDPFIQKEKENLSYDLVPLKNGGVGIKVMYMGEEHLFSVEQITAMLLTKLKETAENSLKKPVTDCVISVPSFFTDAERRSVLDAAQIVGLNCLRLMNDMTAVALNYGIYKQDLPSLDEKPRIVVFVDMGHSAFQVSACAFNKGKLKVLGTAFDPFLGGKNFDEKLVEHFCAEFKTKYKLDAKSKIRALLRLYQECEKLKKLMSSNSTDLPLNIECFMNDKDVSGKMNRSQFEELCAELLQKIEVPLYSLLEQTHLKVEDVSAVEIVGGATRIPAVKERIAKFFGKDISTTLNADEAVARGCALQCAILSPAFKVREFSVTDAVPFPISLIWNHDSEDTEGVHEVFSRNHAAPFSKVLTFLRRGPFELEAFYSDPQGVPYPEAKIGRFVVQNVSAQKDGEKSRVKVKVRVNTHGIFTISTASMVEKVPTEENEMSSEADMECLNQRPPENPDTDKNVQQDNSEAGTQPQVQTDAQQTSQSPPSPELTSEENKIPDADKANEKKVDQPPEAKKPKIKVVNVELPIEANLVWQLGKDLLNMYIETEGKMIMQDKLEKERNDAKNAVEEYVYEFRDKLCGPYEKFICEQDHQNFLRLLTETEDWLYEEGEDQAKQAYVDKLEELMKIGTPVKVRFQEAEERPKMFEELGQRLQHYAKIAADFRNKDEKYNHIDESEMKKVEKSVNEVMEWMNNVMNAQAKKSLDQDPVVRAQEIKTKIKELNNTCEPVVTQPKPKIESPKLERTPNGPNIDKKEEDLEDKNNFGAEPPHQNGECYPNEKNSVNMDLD

[8] = tested on: U-251; assay: Increase in importin subunit alpha2 expression in human U251MG cells at 5 uM for 2 hrs by immunoblot analysis; type: functional, cell-based
[9] = Decrease in vimentin expression in human U251MG cells at 5 uM for 2 hrs by immunoblot analysis; type: functional, cell-based; settings: U-251
[10] = biological target: Stalled ribosome sensor GCN1 (Homo sapiens) (UniProt Q92616); assay: Decrease in GCN1 expression in human U373MG cells at 5 uM for 2 hrs by immunoblot analysis; type: functional, cell-based; settings: U-373MG ATCC
[11] = biological target: Heat shock protein 105 kDa (Homo sapiens) (UniProt Q92598); assay: Decrease in Hsp105 expression in human U373MG cells at 5 uM for 2 hrs by immunoblot analysis; type: functional, cell-based; settings: U-373MG ATCC
[12] = Decrease in TrxR1 expression in human U373MG cells at 5 uM for 2 hrs by immunoblot analysis; type: functional, cell-based; settings: U-373MG ATCC
[13] = Decrease in vimentin expression in human U373MG cells at 5 uM for 2 hrs by immunoblot analysis; type: functional, cell-based; settings: U-373MG ATCC
[14] = Decrease in G6PD expression in human U373MG cells at 5 uM for 2 hrs by immunoblot analysis; type: functional, cell-based; settings: U-373MG ATCC
[15] = biological target: Stalled ribosome sensor GCN1 (Homo sapiens) (UniProt Q92616); assay: Decrease in GCN1 expression in human Glioma (G22) patient derived xenograft cells at 5 uM for 2 hrs by immunoblot analysis; type: functional; settings: Glioma cell
[16] = biological target: Heat shock protein 105 kDa (Homo sapiens) (UniProt Q92598); assay: Decrease in Hsp105 expression in human Glioma (G22) patient derived xenograft cells at 5 uM for 2 hrs by immunoblot analysis; type: functional; settings: Glioma cell
[17] = tested on: Glioma cell; assay: Increase in importin subunit alpha2 expression in human Glioma (G22) patient derived xenograft cells at 5 uM for 2 hrs by immunoblot analysis; type: functional
[18] = Decrease in G6PD expression in human Glioma (G22) patient derived xenograft cells at 5 uM for 2 hrs by immunoblot analysis; type: functional; settings: Glioma cell
[19] = biological target: Microtubule-associated protein 1B (Homo sapiens) (UniProt P46821); assay: Decrease in MAP1B expression in human Glioma (G22) patient derived xenograft cells at 5 uM for 2 hrs by immunoblot analysis; type: functional; settings: Glioma cell
[20] = tested on: U-251; assay: Antitumor activity against human U251MG cells xenografted in mouse assessed as decrease in tumor growth at 2 mg/kg three times a week for 33 days administered via oral gavage; type: functional, organism-based
Procedure, shortened: (§1)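 Female athymic nude mice, 4 weeks old, given subcutaneous flank injections of 7.3×10^6 U251MG cells in PBS/matrigel; dosing began at 170–250 mm3 tumors (day 20). Oral gavage 2 mg/kg, vehicle 1% DMSO, for 33 days. Caliper volumes V = 0.52×a²×b, compared with vehicle by paired t test; tumor lysates immunoblotted for pStat3, Stat3, GAPDH.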

[21] = tested on: U-251; assay: Antitumor activity against human U251MG cells xenografted in mouse assessed as decrease in Stat3 level in tumor at 2 mg/kg three times a week for 33 days administered via oral gavage by immunoblot analysis; type: functional, organism-based; procedure, shortened: as §1
[22] = tested on: Mus musculus; assay: Toxicity in mouse xenografted with U251MG cells assessed as loss of appetite at 2 mg/kg three times a week for 33 days administered via oral gavage; type: organism-based, U-251; settings: in vivo, 792 h
Procedure, shortened: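 Four-week-old female athymic nude mice, injected subcutaneously in the left flank with 7.3×10^6 U251MG cells in PBS/matrigel (1:1). Tumors of 170–250 mm^3 formed by day 20, and groups were matched for mean size. Dosing was 2 mg/kg by oral gavage, three times weekly for 33 days, with 1% DMSO vehicle. Animals were monitored daily and weighed every 3 days.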

[23] = biological target: T1, Signal transducer and activator of transcription 3 (Homo sapiens, UniProt P40763); assay: Inhibition of Stat3 activity in human U251MG cells assessed as decrease in c-Myc expression at 5 uM after 24 hrs by immunoblot analysis; type: cell-based; settings: U-251
T1 sequence (P40763 whole entry): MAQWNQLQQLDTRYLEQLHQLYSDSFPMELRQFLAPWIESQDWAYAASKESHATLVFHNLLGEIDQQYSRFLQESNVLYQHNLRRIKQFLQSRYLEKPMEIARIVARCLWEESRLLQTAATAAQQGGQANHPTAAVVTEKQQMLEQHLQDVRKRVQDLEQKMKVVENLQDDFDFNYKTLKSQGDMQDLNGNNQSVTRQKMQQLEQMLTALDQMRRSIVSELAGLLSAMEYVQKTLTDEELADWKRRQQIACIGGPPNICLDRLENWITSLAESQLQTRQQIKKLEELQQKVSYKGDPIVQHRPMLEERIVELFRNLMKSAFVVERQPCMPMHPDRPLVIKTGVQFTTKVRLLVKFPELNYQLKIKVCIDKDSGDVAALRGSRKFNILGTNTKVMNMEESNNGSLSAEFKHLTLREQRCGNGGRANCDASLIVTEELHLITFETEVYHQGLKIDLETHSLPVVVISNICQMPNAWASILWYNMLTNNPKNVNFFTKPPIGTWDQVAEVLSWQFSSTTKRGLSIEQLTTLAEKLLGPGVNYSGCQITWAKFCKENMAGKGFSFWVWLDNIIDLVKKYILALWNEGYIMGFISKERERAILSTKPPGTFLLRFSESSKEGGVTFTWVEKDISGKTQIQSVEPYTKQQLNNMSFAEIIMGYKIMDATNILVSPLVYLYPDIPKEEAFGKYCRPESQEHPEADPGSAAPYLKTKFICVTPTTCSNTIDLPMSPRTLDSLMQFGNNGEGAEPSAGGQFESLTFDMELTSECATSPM
Procedure, shortened: (§2)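 U251MG cells treated with 5 μM compound for 0–24 h. Whole-cell lysates immunoblotted for pStat3, Stat3, c-Myc, Bcl-2, Bcl-xL, Mcl-1, GAPDH. Control was 0.025% DMSO.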

[24] = biological target: T1, Signal transducer and activator of transcription 3; assay: Inhibition of Stat3 activity in human U251MG cells assessed as decrease in Mcl-1 expression at 5 uM after 24 hrs by immunoblot analysis; type: cell-based; settings: U-251; procedure, shortened: as §2
[25] = biological target: T1, Signal transducer and activator of transcription 3; assay: Inhibition of Stat3 activity in human U251MG cells assessed as decrease in Bcl-xl expression at 5 uM after 24 hrs by immunoblot analysis; type: cell-based; settings: U-251; procedure, shortened: as §2
[26] = biological target: Tyrosine-protein kinase JAK2 (Homo sapiens) (UniProt O60674); assay: Modulation of Jak2 phosphorylation in human U251MG cells at 5 uM after 0.5 to 24 hrs by immunoblot analysis; type: cell-based; settings: U-251
Procedure, shortened: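 U251MG glioma cells (RPMI or DMEM, 10% FBS, 1% nonessential amino acids) treated with 5 μM compound for 0–24 h; 0.025% DMSO control. Whole-cell lysates of equal total protein immunoblotted for pErk1/2, Erk1/2, pJAK2 and JAK2 with β-actin or GAPDH loading controls. Representative of 2–4 independent determinations.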

[27] = biological target: T1, Signal transducer and activator of transcription 3; assay: Inhibition of Stat3 phosphorylation in human U251MG cells transfected with Stat3 flag-tagged coliled coil domain at 5 uM after 1.5 hrs by immunoblot analysis; type: cell-based; settings: U-251
Procedure, shortened: (§3)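 U251MG cells transiently transfected with 7.5–21 μg FLAG-Stat3 NTD, CCD, DBD or CTD plasmid, or pcDNA3 mock. Re-seeded 24 h later; after another 18 h, treated with or without 5 μM compound for 1.5 h. Whole-cell lysates immunoblotted for FLAG, pY705Stat3, Stat3, GAPDH. 0.025% DMSO control. Representative of 2 independent determinations.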

[28] = biological target: T1, Signal transducer and activator of transcription 3; assay: Inhibition of Stat3 phosphorylation in human U251MG cells transfected with Stat3 flag-tagged DNA-binding domain at 5 uM after 1.5 hrs by immunoblot analysis; type: cell-based; settings: U-251; procedure, shortened: as §3

inhibition [6]	inhibition [7]	inhibition [10]	inhibition [11]	inhibition [15]	inhibition [16]	inhibition [19]	Compound	IC50 [1]	Activity [3]	Activity [8]	inhibition [9]	inhibition [12]	inhibition [13]	inhibition [14]	Activity [17]	inhibition [18]	Activity [20]	Activity [21]	Activity [22]	further results
–	–	–	–	–	–	–	C/C=C(\C)C(=O)O[C@H]1C[C@@H](C)[C@]2(OC)CC[C@](C)(/C=C3/OC(=O)C(COC(C)=O)=C31)O2	3400 nM	–	–	–	–	–	–	–	–	–	–	–	–
Active	Active	Active	Active	Active	Active	Active	C/C=C(\C)C(=O)OCC1=C2/C(=C\[C@@]3(C)CC[C@](O)(O3)[C@H](C)C[C@@H]2O)OC1=O	–	Active	Active	Active	Active	Active	Active	Active	Active	Active	Active	Non-toxic	Activity [2]: Non-toxic; fold change (FC) [4]: 0.275; fold change (FC) [5]: 0.305
Active	Active	Active	Active	Active	Active	Active	C/C=C(\C)C(=O)O[C@H]1C[C@@H](C)[C@]2(O)CC[C@](C)(/C=C3/OC(=O)C(COC(C)=O)=C31)O2	1700 nM	Active	Active	Active	Active	Active	Active	Active	Active	Active	Active	Non-toxic	inhibition [23]: Active; inhibition [24]: Active; inhibition [25]: Active; Activity [26]: Active; inhibition [27]: Active; inhibition [28]: inactive
